{"source": "ChEMBL document CHEMBL1155265", "about": "“Design, synthesis and in vitro antibacterial/antifungal evaluation of novel 1-ethyl-6-fluoro-1,4-dihydro-4-oxo-7(1-piperazinyl)quinoline-3-carboxylic acid derivatives” (2009)", "format_in_all_cases": "functional", "key": {"Xanthomonas oryzae": {"system": "Xanthomonas oryzae", "experiment": "Antibacterial activity against Xanthomonas oryzae at 50 mg/L after 24 hrs by agar well diffusion method", "conditions": "read-out: DIZ"}, "Xanthomonas axonopodis": {"system": "Xanthomonas axonopodis", "experiment": "Antibacterial activity against Xanthomonas axonopodis at 50 mg/L after 24 hrs by agar well diffusion method", "conditions": "read-out: DIZ", "summary_of_the_method": "(§1)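 Bacteria plated as 0.8 mL of 24-h-old inoculum mixed into 60 mL sterile molten agar cooled to 45 °C, poured into three dishes. Wells bored with centres at least 24 mm apart. Test sample at 50 mg/L in DMSO added to wells. DMSO served as negative control and agricultural streptomycin sulfate as positive control. Read-out was inhibition zone diameter (mm).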"}, "Erwinia": {"system": "Erwinia", "experiment": "Antibacterial activity against Erwinia aroideae at 50 mg/L after 24 hrs by agar well diffusion method", "conditions": "read-out: DIZ", "summary_of_the_method": "as §1"}, "Bacillus subtilis": {"system": "Bacillus subtilis", "experiment": "Antibacterial activity against Bacillus subtilis at 50 mg/L after 24 hrs by agar well diffusion method", "conditions": "read-out: DIZ", "summary_of_the_method": "as §1"}, "Ralstonia solanacearum": {"system": "Ralstonia solanacearum", "experiment": "Antibacterial activity against Ralstonia solanacearum at 50 mg/L after 24 hrs by agar well diffusion method", "conditions": "read-out: DIZ"}, "Rhizoctonia solani": {"system": "Rhizoctonia solani", "experiment": "Antifungal activity against Rhizoctonia solani at 200 mg/L by plate growth rate method", "conditions": "read-out: GI", "summary_of_the_method": "(§2)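 Compound dissolved in DMSO and mixed into molten PDA at 45 °C at 200 mg/L, then plates allowed to set. A 5 mm mycelial agar disc was placed at the centre. Plates were incubated at 28 °C in the dark until the untreated control covered the plate. Colony diameters were measured and growth inhibition calculated by Abbott's formula. Each compound was tested three times.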"}, "Fusarium graminearum": {"system": "Fusarium graminearum", "experiment": "Antifungal activity against Gibberella zeae at 200 mg/L by plate growth rate method", "conditions": "read-out: GI", "summary_of_the_method": "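Plate growth rate method: compound dissolved in DMSO, mixed into sterile PDA at 45 °C to 200 mg/L, plates poured. A 5 mm mycelium agar disc placed centrally; incubated at 28 °C in the dark until the untreated control covered the plate. Colony diameters measured; growth inhibition computed by Abbott's formula. Each compound tested three times.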"}, "Cytospora mali": {"system": "Cytospora mali", "experiment": "Antifungal activity against Valsa mali at 200 mg/L by plate growth rate method", "conditions": "read-out: GI", "summary_of_the_method": "as §2"}}}
{"smiles": "CCn1cc(C(=O)O)c(=O)c2cc(F)c(N3CCN(C(=O)c4ccccc4Cl)CC3)cc21", "values": [{"measurement": "zone of inhibition at 50 µg/mL", "setting": "Xanthomonas oryzae", "value": 16.9, "unit": "mm"}, {"measurement": "zone of inhibition at 50 µg/mL", "setting": "Xanthomonas axonopodis", "value": 14.2, "unit": "mm"}, {"measurement": "zone of inhibition at 50 µg/mL", "setting": "Erwinia", "value": 16, "unit": "mm"}, {"measurement": "zone of inhibition at 50 µg/mL", "setting": "Bacillus subtilis", "value": 19, "unit": "mm"}, {"measurement": "zone of inhibition at 50 µg/mL", "setting": "Ralstonia solanacearum", "value": 8.97, "unit": "mm"}, {"measurement": "inhibition of growth at 200 µg/mL", "setting": "Rhizoctonia solani", "value": 5, "unit": "%"}, {"measurement": "inhibition of growth at 200 µg/mL", "setting": "Fusarium graminearum", "value": 27, "unit": "%"}, {"measurement": "inhibition of growth at 200 µg/mL", "setting": "Cytospora mali", "value": 41, "unit": "%"}]}
{"smiles": "CCn1cc(C(=O)O)c(=O)c2cc(F)c(N3CCN(C(=O)/C=C/c4ccc(Cl)cc4Cl)CC3)cc21", "values": [{"measurement": "zone of inhibition at 50 µg/mL", "setting": "Xanthomonas oryzae", "value": 4.44, "unit": "mm"}, {"measurement": "zone of inhibition at 50 µg/mL", "setting": "Xanthomonas axonopodis", "value": 5.91, "unit": "mm"}, {"measurement": "zone of inhibition at 50 µg/mL", "setting": "Erwinia", "value": 2.92, "unit": "mm"}, {"measurement": "zone of inhibition at 50 µg/mL", "setting": "Bacillus subtilis", "value": 2.08, "unit": "mm"}, {"measurement": "zone of inhibition at 50 µg/mL", "setting": "Ralstonia solanacearum", "value": 0, "unit": "mm"}, {"measurement": "inhibition of growth at 200 µg/mL", "setting": "Rhizoctonia solani", "value": 0, "unit": "%"}, {"measurement": "inhibition of growth at 200 µg/mL", "setting": "Fusarium graminearum", "value": 2, "unit": "%"}, {"measurement": "inhibition of growth at 200 µg/mL", "setting": "Cytospora mali", "value": 6, "unit": "%"}]}
{"smiles": "CCn1cc(C(=O)O)c(=O)c2cc(F)c(N3CCN(C(=O)COc4ccccc4Cl)CC3)cc21", "values": [{"measurement": "zone of inhibition at 50 µg/mL", "setting": "Xanthomonas oryzae", "value": 17.2, "unit": "mm"}, {"measurement": "zone of inhibition at 50 µg/mL", "setting": "Xanthomonas axonopodis", "value": 10.4, "unit": "mm"}, {"measurement": "zone of inhibition at 50 µg/mL", "setting": "Erwinia", "value": 11.8, "unit": "mm"}, {"measurement": "zone of inhibition at 50 µg/mL", "setting": "Bacillus subtilis", "value": 14.2, "unit": "mm"}, {"measurement": "zone of inhibition at 50 µg/mL", "setting": "Ralstonia solanacearum", "value": 4.67, "unit": "mm"}, {"measurement": "inhibition of growth at 200 µg/mL", "setting": "Rhizoctonia solani", "value": 3, "unit": "%"}, {"measurement": "inhibition of growth at 200 µg/mL", "setting": "Fusarium graminearum", "value": 10, "unit": "%"}, {"measurement": "inhibition of growth at 200 µg/mL", "setting": "Cytospora mali", "value": 12, "unit": "%"}]}
{"smiles": "CCn1cc(C(=O)O)c(=O)c2cc(F)c(N3CCN(C(=O)COc4ccc(Br)cc4)CC3)cc21", "values": [{"measurement": "zone of inhibition at 50 µg/mL", "setting": "Xanthomonas oryzae", "value": 8.02, "unit": "mm"}, {"measurement": "zone of inhibition at 50 µg/mL", "setting": "Xanthomonas axonopodis", "value": 10.7, "unit": "mm"}, {"measurement": "zone of inhibition at 50 µg/mL", "setting": "Erwinia", "value": 8.94, "unit": "mm"}, {"measurement": "zone of inhibition at 50 µg/mL", "setting": "Bacillus subtilis", "value": 12.7, "unit": "mm"}, {"measurement": "zone of inhibition at 50 µg/mL", "setting": "Ralstonia solanacearum", "value": 7.47, "unit": "mm"}, {"measurement": "inhibition of growth at 200 µg/mL", "setting": "Rhizoctonia solani", "value": 49, "unit": "%"}, {"measurement": "inhibition of growth at 200 µg/mL", "setting": "Fusarium graminearum", "value": 6, "unit": "%"}, {"measurement": "inhibition of growth at 200 µg/mL", "setting": "Cytospora mali", "value": 9, "unit": "%"}]}
{"smiles": "CCn1cc(C(=O)O)c(=O)c2cc(F)c(N3CCNCC3)cc21", "note": "[NORFLOXACIN]", "values": [{"measurement": "zone of inhibition at 50 µg/mL", "setting": "Xanthomonas oryzae", "value": 22.2, "unit": "mm"}, {"measurement": "zone of inhibition at 50 µg/mL", "setting": "Xanthomonas axonopodis", "value": 17.7, "unit": "mm"}, {"measurement": "zone of inhibition at 50 µg/mL", "setting": "Erwinia", "value": 21.5, "unit": "mm"}, {"measurement": "zone of inhibition at 50 µg/mL", "setting": "Bacillus subtilis", "value": 30.5, "unit": "mm"}, {"measurement": "zone of inhibition at 50 µg/mL", "setting": "Ralstonia solanacearum", "value": 19.3, "unit": "mm"}, {"measurement": "inhibition of growth at 200 µg/mL", "setting": "Rhizoctonia solani", "value": 0, "unit": "%"}, {"measurement": "inhibition of growth at 200 µg/mL", "setting": "Fusarium graminearum", "value": 18, "unit": "%"}, {"measurement": "inhibition of growth at 200 µg/mL", "setting": "Cytospora mali", "value": 27, "unit": "%"}]}
{"smiles": "CCn1cc(C(=O)O)c(=O)c2cc(F)c(N3CCN(C(=O)c4cc5ccccc5o4)CC3)cc21", "values": [{"measurement": "zone of inhibition at 50 µg/mL", "setting": "Xanthomonas oryzae", "value": 8.35, "unit": "mm"}, {"measurement": "zone of inhibition at 50 µg/mL", "setting": "Xanthomonas axonopodis", "value": 8.66, "unit": "mm"}, {"measurement": "zone of inhibition at 50 µg/mL", "setting": "Erwinia", "value": 11, "unit": "mm"}, {"measurement": "zone of inhibition at 50 µg/mL", "setting": "Bacillus subtilis", "value": 11.2, "unit": "mm"}, {"measurement": "zone of inhibition at 50 µg/mL", "setting": "Ralstonia solanacearum", "value": 8.56, "unit": "mm"}, {"measurement": "inhibition of growth at 200 µg/mL", "setting": "Rhizoctonia solani", "value": 17, "unit": "%"}, {"measurement": "inhibition of growth at 200 µg/mL", "setting": "Fusarium graminearum", "value": 7, "unit": "%"}, {"measurement": "inhibition of growth at 200 µg/mL", "setting": "Cytospora mali", "value": 9, "unit": "%"}]}
{"smiles": "CCn1cc(C(=O)O)c(=O)c2cc(F)c(N3CCN(C(=O)COc4ccc(C(C)(C)C)cc4)CC3)cc21", "values": [{"measurement": "zone of inhibition at 50 µg/mL", "setting": "Xanthomonas oryzae", "value": 5.81, "unit": "mm"}, {"measurement": "zone of inhibition at 50 µg/mL", "setting": "Xanthomonas axonopodis", "value": 6.41, "unit": "mm"}, {"measurement": "zone of inhibition at 50 µg/mL", "setting": "Erwinia", "value": 8.52, "unit": "mm"}, {"measurement": "zone of inhibition at 50 µg/mL", "setting": "Bacillus subtilis", "value": 10.8, "unit": "mm"}, {"measurement": "zone of inhibition at 50 µg/mL", "setting": "Ralstonia solanacearum", "value": 10.9, "unit": "mm"}, {"measurement": "inhibition of growth at 200 µg/mL", "setting": "Rhizoctonia solani", "value": 53, "unit": "%"}, {"measurement": "inhibition of growth at 200 µg/mL", "setting": "Fusarium graminearum", "value": 28, "unit": "%"}, {"measurement": "inhibition of growth at 200 µg/mL", "setting": "Cytospora mali", "value": 14, "unit": "%"}]}
